{
  "source": "PubChem BioAssay AID485271",
  "about": "(The Scripps Research Institute Molecular Screening Center, 2010)",
  "test": "inhibition of HCV infection in cells, late-stage follow-up, counter-screen for HCV core dimerization inhibitor project, Huh-7.5 cells, quantitative PCR, fluorescence (AID 485271)",
  "conditions": "Huh-7.5 HCV J6/JFH-1 infection, RT-qPCR viral RNA",
  "in_short": "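Material: Huh-7.5 human hepatoma cells infected with HCV 2a J6/JFH-1 / Reagent: HCV J6/JFH-1 virus alongside compound / Compound: tenfold series, 100 to 0.001 µM / Detection: TaqMan RT-qPCR of viral RNA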",
  "data": [
    {"smiles": "Cc1ccc(Cc2c(C)nc3nc(SCC(=O)NCCCN4CCCCCC4)nn3c2C)cc1", "values": [
      {"measurement": "IC50", "setting": "time point 1", "result": 6.6, "unit": "µM"},
      {"measurement": "IC50", "setting": "time point 2", "result": 12, "unit": "µM"}
    ]}
  ]
}
